Experimental data: the array DNA melting data of Ke et al. (doi:10.1101/2024.01.08.574731)

Experiments:
[1] = folding enthalpy; higher = less favourable; fluorescence melt of hairpins on a sequencing array, two-state fit; conditions: sodium 0.088 M
Summary of the method: (§1)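 Folding enthalpy and melting temperature were estimated with bootstrapped two-state fits and combined across four replicates by inverse-variance weighting, with fitted temperatures raised by 9.35 °C to match UV melts. The data were Cy3 fluorescence of library hairpins, with annealed Cy3 and quencher oligos, on a sequenced MiSeq flow cell in 50 mM Na-HEPES pH 8.0, 25 mM NaCl, imaged in 2.5 °C steps up to 60 °C and normalised to pre-quench Cy3 and control constructs.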

[2] = melting temperature; fluorescence melt of hairpins on a sequencing array, two-state fit, raised by 9.35 °C to match UV melts; conditions: sodium 0.088 M
Summary of the method: as §1

| Sequence | folding enthalpy [1] [kcal/mol] | Tm [2] [°C] |
| --- | --- | --- |
| GCTCGTCCGAAAGGAAGC (((..(((....)))))) | -8.41 | 36.6 |
| GTATTTGGAAACAAATAC (((((((....))))))) | -44.3 | 50.5 |
| GATCGGACGCCCGATC ((((((....)))))) | -38 | 57.3 |
| GGCGGTGGAAACACCACC ((.((((....)))).)) | -27.5 | 53 |
| GCTGGCGAAAGCCAAGC ((((((....))).))) | -20.2 | 66.5 |
| GATGCGACGAAAGTCATC (((..(((....)))))) | -13 | 27.8 |
| GGCACTACGAAAGTAGCC (((..(((....)))))) | -11.9 | 39.3 |
| GGAGGAGGAAACTCCTCC (((((((....))))))) | -40.3 | 65.9 |
| GTTGATGAAAATCAAC ((((((....)))))) | -33.9 | 52.4 |
| GATCAGGGAACTGATC ((((((....)))))) | -33 | 55.5 |
| GATCCAGAATTGGATC ((((((....)))))) | -34.7 | 57.2 |
| GATCACATTGGTGATC ((((((....)))))) | -40.1 | 56.7 |
| GTAGTGGGAAACCACTGC (.(((((....))))).) | -19.4 | 50.6 |
| GCCGCGCGAAAGCTTGGC (((..((....))..))) | -22.7 | 55.1 |
| GATCGGCTGCCGATC ((((((...)))))) | -55.3 | 57.2 |
| GGTAACGAAAGTTAACC ((((((....))).))) | -18.2 | 45.3 |
| GATCTATCATAGATC ((((((...)))))) | -28 | 40.1 |
| GAGAAAGGAAACTTTCTC (((((((....))))))) | -39.2 | 50.8 |
| GCATTGCGAAAGCCACGC ((.(.((....)).).)) | -8.66 | 38.2 |

| Sequence | folding enthalpy [1] [kcal/mol] | Tm [2] [°C] |
| --- | --- | --- |
| GATCAAACCTTGATC ((((((...)))))) | -29.1 | 40.9 |
| TTAGCGAAAGCTAA (((((....))))) | -16.2 | 51.2 |
| GCCGACGAAAGTCCTGGC ((((((....)))..))) | -20.2 | 45.1 |
| GGGCAAGGAAACTTGTCC ((.((((....)))).)) | -40.7 | 52.3 |
| GCTCGGGGAAACCTGAGC ((((.((....)).)))) | -35.1 | 59.3 |
| GGTTACGGAAACGTAACC (((((((....))))))) | -43 | 65.4 |
| GATCAGCGAAAGCTAATC (((.(((....))).))) | -15.7 | 35.9 |
| GATCTATGTTAGATC ((((((...)))))) | -27.7 | 41.3 |
| GGGGCCTCGAAAGAGCCC (((..(((....)))))) | -23.8 | 56.8 |
| CAATCCGAAAGGCTTG (((.((....)).))) | -17 | 34.7 |
| GCTGACGAAAGTCGAAGC ((((((....)))..))) | -19.1 | 48.5 |
| GGTCTAGGAAACTGGACC ((((.((....)).)))) | -41.6 | 51 |
| GTGGCCGAAAGGCGCCAC ((((((....)))..))) | -13.7 | 49 |
| GATCTGGTTTCAGATC ((((((....)))))) | -35.9 | 51.1 |
| GCGATACCTCGC ((((....)))) | -24.9 | 51.4 |
| GCATATCCGAAAGGATGC (((..(((....)))))) | -15.2 | 43.5 |
| GCCTCTCGAAAGAGTGGC (((.(((....))).))) | -41.8 | 57.4 |
| GAGACGCGAAAGCGCCTC (((.(((....))).))) | -30.3 | 58.7 |
| GGAAGACCGAAAGGTTCC (((..(((....)))))) | -16 | 37.4 |
